Measured values collected from several papers.
Protocols differ between the studies behind these lines.
Target: Serine/threonine-protein kinase Nek3 (NEK3, Homo sapiens, UniProt P51956)
Residues used in one study (P51956 1-506): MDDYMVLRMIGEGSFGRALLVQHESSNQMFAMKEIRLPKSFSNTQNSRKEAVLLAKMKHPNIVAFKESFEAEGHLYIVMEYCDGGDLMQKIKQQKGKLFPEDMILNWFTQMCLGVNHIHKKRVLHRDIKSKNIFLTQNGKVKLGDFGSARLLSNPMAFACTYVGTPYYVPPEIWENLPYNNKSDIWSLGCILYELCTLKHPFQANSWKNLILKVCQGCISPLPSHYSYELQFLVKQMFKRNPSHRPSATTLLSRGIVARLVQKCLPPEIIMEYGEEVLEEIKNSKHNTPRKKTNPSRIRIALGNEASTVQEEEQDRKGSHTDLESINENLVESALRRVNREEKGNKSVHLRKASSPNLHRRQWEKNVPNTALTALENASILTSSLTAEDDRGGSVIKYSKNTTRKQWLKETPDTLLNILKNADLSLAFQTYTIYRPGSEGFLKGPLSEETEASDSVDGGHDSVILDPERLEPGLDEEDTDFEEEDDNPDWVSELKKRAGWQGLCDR

Structure (SMILES)	test	setting	quantity	value
CCCS(=O)(=O)Nc1ccc(F)c(C(=O)c2c[nH]c3ncc(-c4ccc(Cl)cc4)cc23)c1F	enzyme activity, inhibitor	1 µM	inhibition	< 10%
CNC(=O)c1cc(Oc2ccc(NC(=O)Nc3ccc(Cl)c(C(F)(F)F)c3)cc2)ccn1	cell-free assay	0.5 µM	remaining signal	97.2%
O=C(Nc1cnn(-c2csc(C(=O)NC3COC3)c2)c1)Nc1ccccc1Cl	enzyme activity, inhibitor	5 µM	remaining activity	103%
Nc1ncnc2occ(-c3ccc(NC(=O)Nc4cc(C(F)(F)F)ccc4F)cc3)c12	cell-free assay, inhibitor	20 µM	remaining signal	63%
Cc1sc(C(=O)NC2COC2)cc1-n1cc(NC(=O)Nc2c(F)cccc2Cl)cn1	enzyme activity, inhibitor	10 µM	remaining activity	87.5%
CS(=O)(=O)N1CCCC(NC(=O)[C@H](CCC2CCCCC2)NC(=O)c2ccc(CNC(=O)c3cnc4ccccn34)cc2)C1 (stereo partly shown)	cell-free assay, competition with immobilised ligand	0.1 µM	remaining binding	100%
CN1CC(Oc2cnc(C#N)cc2-c2ccn3nc(NC(=O)C4CC4)cc3c2)C1	enzyme activity, inhibitor	1 µM	inhibition	12%
O=C1NC(=O)c2cc(Nc3ccc(F)cc3)c(Nc3ccc(F)cc3)cc21	cell-free assay	0.5 µM	remaining signal	99.1%
Nc1c(C(=O)NCc2ccc(C(=O)NCCCC3CCCCC3)cc2)cnn1-c1ccccc1	cell-free assay, competition with immobilised ligand	0.1 µM	remaining binding	100%
CCCCNc1ncc2c(-c3ccc(F)cc3)nn(C[C@H]3CC[C@H](N)CC3)c2n1	target engagement in cells, inhibitor, chemoproteomics	20 mM	inhibition	10.1%
Cn1cnc(Br)c1C1=CN(c2ncnc3[nH]cnc23)CCS1	enzyme activity, inhibitor, radiometric	50 nM	inhibition	14.7%
CCN(CC)c1ccc(C2=NNC(=O)CC2C)cc1[N+](=O)[O-] (stereo not shown)	enzyme activity, inhibitor	10 µM	remaining activity	90%
C[C@H](NC(=O)c1cnc2n1[C@](C)(Cc1ccc(C#N)cc1)C(=O)N2c1cc(Cl)c(F)c(Cl)c1)C(=O)NC1(c2ccccn2)CC1	cell-free assay, competition with immobilised ligand	1 µM	remaining binding	100%
Cc1ccc(C(=O)Nc2ccc(CN3CCN(C)CC3)c(C(F)(F)F)c2)cc1C#Cc1cnc2cccnn12	enzyme activity, inhibitor	23.5 nM	remaining activity	86%
Cc1cc(NC(=O)c2cccc3cc(-c4cccc5[nH]nc(N)c45)ccc23)ccc1F	enzyme activity, inhibitor	0.1 µM	activity vs control	83%
C[C@H](c1ccnc(Nc2nc3ccc(-c4cc(N(C)C)ncn4)cc3[nH]2)c1)N1CCN(C(=O)CC(F)(F)F)CC1	cell-free assay, competition with immobilised ligand	0.1 µM	remaining binding	100%
CC(C)(C)c1nc(-c2cccc(NS(=O)(=O)c3c(F)cccc3F)c2F)c(-c2ccnc(N)n2)s1	enzyme activity, inhibitor, radiometric	1 µM	remaining activity	85%
CCN(CC)CCNC(=O)c1c(C)[nH]c(/C=C2\C(=O)Nc3ccc(F)cc32)c1C	cell-free assay	0.5 µM	remaining signal	91.6%
Cn1nc(C(=O)NCc2ccc(C(=O)O)cc2)cc1-c1ccc2[nH]ccc2c1	cell-free assay, competition with immobilised ligand	0.1 µM	remaining binding	100%
